Screening data as filed in PubChem BioAssay.
The list is not random: actives were taken first. Their share in the collection is about 2.9%.
Kir21 inh = Kir2.1 (mouse) channel inhibition; hit rate 0.85% among 310,000; B-score at 10 µM; HEK293-Kir2.1, FluxOR thallium flux fluorescence; stronger effect = lower value; P35561;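 active = fluorescence ratio B-score at or below minus 3 SD of library scores, with starting-brightness B-score within 2 SD, cut at about -4.2 in these data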;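 also: channel flux triggered by added potassium and thallium sulfate stimulus; B-score of peak minus minimum fluorescence over baseline after thallium stimulus; more negative B-score means stronger Kir2.1 block with less thallium influx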
TRPC4 act = TRPC4 (mouse) channel activation | Q9QUQ5 | B-score at 10 µM | HEK293 TRPC4beta/mu-opioid, Fluo4 calcium fluorescence; stronger effect = higher value | hit rate 0.49% among 310,000;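 active = B-score above 5 SD of library B-scores, and initial fluorescence ratio not above library mean plus 5 SD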;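 also: positive B-score marks a calcium rise read as TRPC4 activation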
Target sequence (Q9QUQ5 whole entry, looked up): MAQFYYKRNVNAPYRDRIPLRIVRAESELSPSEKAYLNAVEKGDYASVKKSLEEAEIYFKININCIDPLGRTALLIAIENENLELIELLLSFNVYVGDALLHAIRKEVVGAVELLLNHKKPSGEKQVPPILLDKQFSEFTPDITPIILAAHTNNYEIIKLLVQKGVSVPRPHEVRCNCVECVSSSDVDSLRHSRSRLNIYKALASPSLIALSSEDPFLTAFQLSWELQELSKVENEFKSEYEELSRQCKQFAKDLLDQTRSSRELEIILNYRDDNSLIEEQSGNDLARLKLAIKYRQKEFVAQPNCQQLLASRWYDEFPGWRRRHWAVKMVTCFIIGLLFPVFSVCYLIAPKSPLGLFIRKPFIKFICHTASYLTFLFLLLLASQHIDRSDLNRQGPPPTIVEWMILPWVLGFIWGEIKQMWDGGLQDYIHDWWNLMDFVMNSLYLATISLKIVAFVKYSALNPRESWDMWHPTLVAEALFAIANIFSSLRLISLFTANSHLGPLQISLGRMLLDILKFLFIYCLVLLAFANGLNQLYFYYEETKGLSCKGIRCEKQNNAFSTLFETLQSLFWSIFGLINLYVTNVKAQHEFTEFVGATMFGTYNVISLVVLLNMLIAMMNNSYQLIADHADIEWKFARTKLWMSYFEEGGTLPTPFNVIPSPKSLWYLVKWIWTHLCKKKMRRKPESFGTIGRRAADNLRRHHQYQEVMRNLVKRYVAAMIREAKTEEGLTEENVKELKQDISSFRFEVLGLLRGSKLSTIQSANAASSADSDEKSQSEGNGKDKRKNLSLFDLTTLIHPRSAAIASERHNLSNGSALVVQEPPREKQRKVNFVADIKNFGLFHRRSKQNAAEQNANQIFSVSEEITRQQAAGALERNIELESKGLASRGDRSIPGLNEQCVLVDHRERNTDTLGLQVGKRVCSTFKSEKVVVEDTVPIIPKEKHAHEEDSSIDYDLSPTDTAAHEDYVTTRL
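Test system: HEK293 cells stably co-expressing mouse TRPC4beta and mu-opioid receptor | Schedule: Fluo4 dye loading 45 min at room temperature, 110 s recording | Measured by: Kinetic Fluo4 calcium fluorescence, 5 s baseline at 1 Hz | Evaluation: B score of integrated ratio | Controls: Buffer (low) and maximal DAMGO (high)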
TRPC6 act = mouse TRPC6 channel activation; Q61143; B-score at 10 µM; HEK293-TRPC6 membrane potential dye fluorescence; stronger effect = higher value; AID 2550; hit rate 0.13% among 310,000;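 active = B-score of the integrated fluorescence ratio above library mean plus 3 SD, and starting fluorescence ratio within library mean plus 5 SD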;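 also: higher score means more depolarization so channel activation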
TRPC4 inh = blocks the mouse TRPC4 cation channel; hit rate 0.39% among 300,000; HEK293 TRPC4beta/mu-opioid, DAMGO-evoked Fluo4 calcium flux; stronger effect = lower value; Q9QUQ5; B-score at 10 µM;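 active = B-score over 3 SD under the library average, no early fluorescence shift, positive overall ratio signal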
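Signal: kinetic Fluo4 fluorescence imaging of calcium influx. Material: stable TRPC4beta/mu-opioid receptor HEK293 cells. Probe or stimulus: DAMGO in two steps, submaximal then maximal.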
TRPC6 inh = mouse TRPC6 channel inhibition; B-score at 10 µM; HEK293-TRPC6, membrane potential dye, ACh-evoked depolarization; stronger effect = lower value; AID 2553; hit rate 1.1% among 310,000;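 active = B-score under library mean minus 3 SD, initial fluorescence not abnormally high, positive integrated signal ratio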;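 also: B-score derived from integrated fluorescence ratio over the kinetic read; more negative B-score means stronger inhibition of depolarization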
TRPC4 PAM = TRPC4 (mouse) allosteric potentiation. Q9QUQ5. HEK293 TRPC4beta/mu-opioid, DAMGO EC20, Fluo-4 Ca2+ flux; stronger effect = higher value. B-score at 10 µM. hit rate 0.42% among 310,000. AID 2227;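 active = B-score of calcium response area above 5 SD of library B-scores, with initial fluorescence ratio within 5 SD of library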;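 also: B-score of integrated fluorescence ratio over time as area under calcium response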
TRPC4 sel inh 2 = mouse TRPC4 off-target activity of TRPC6 inhibitors, second screen; shares compounds with TRPC6 inh; HEK293 TRPC4/MOR, membrane potential dye fluorescence; channel activated by saturating DAMGO dose; inhibition, % at 10 µM; hit rate 42% among 920; AID 2776;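 active = compounds whose fluorescence signal differed from control wells by over 3 SD, either direction, in both duplicate plates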
TRPC4 spec = selectivity of TRPC6 inhibitors: effect on mouse TRPC4. shares compounds with TRPC6 inh. HEK293 TRPC4/mu-opioid, membrane potential fluorescence. activity change, negative = inhibition, % at 10 µM. hit rate 61% among 920;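 active = rise or fall in signal beyond 3 SD of buffer-only wells in both replicate plates, either sign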;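 also: integrated kinetic ratio of fluorescence range over baseline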
HEK293 MPD ctr 2-1 = second counter-screen for TRPC6 inhibitors: parental HEK293 cells | shares compounds with TRPC6 inh | parental HEK293 membrane potential dye fluorescence; maximal acetylcholine challenge after compound addition | signal change vs control, % at 10 µM | hit rate 31% among 920 | AID 2779;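 active = membrane potential signal moving either way by over 3 SD of the maximum-effect control, in both duplicate plates, meaning non-specific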
HEK293 MPD ctr-1 = parental HEK293 nonspecific activity of TRPC6 inhibitors; shares compounds with TRPC6 inh; parental HEK293 membrane potential dye fluorescence; membrane potential signal change, % at 10 µM; hit rate 60% among 920; AID 2780;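 active = membrane potential signal shifting up or down by more than 3 SD of buffer-only wells, on both duplicate plates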
HEK293 MPD ctr-2 = parental HEK293 nonspecific activity of TRPC6 modulators | shares compounds with TRPC6 inh | membrane potential dye fluorescence | membrane potential signal change, % at 10 µM | hit rate 51% among 2,400;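 active = membrane potential signal moves up or down beyond 5 SD from buffer-only wells, on both duplicate plates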
HEK293 MPD ctr 2-2 = second counter-screen for TRPC6 modulators: effect in parental HEK293 cells; shares compounds with TRPC6 inh; membrane potential dye fluorescence; after compound, maximal acetylcholine stimulation; inhibition, % at 10 µM; hit rate 14% among 2,400;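 active = membrane potential signal drops by more than 5 SD from the mean control signal, in both duplicate plates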;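 also: plate controls were acetylcholine ECmax control wells for no effect and buffer only wells for full effect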
TRPC4/MOR mod = tests whether TRPC6 modulators also affect mouse TRPC4. shares compounds with TRPC6 inh. hit rate 69% among 2,400. percent change from control (negative = decrease, positive = increase), % at 10 µM. AID 488927. HEK293 TRPC4/mu-opioid, membrane potential fluorescence;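 active = membrane potential signal moved up or down beyond 5 SD of buffer control wells, in both duplicate plates, actives on both sides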;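 also: plate controls were assay buffer wells for no effect and DAMGO maximal-effect wells for full effect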
TRPC4 ctr inh 2 = second selectivity test of TRPC6 modulators against mouse TRPC4 | shares compounds with TRPC6 inh | HEK293 TRPC4/mu-opioid, membrane potential dye fluorescence; stimulated with maximal-effect DAMGO | inhibition, % at 10 µM | hit rate 55% among 2,400;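 active = drop in membrane potential signal beyond 5 SD of the control wells in both duplicate plates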;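 also: TRPC4 counter screen for TRPC6 hits run under conditions tuned for TRPC6 not TRPC4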
TRPC6 block conf = confirmation of mouse TRPC6 inhibitors | shares compounds with TRPC6 inh | HEK293-TRPC6, membrane potential dye, ACh-evoked depolarization | inhibition, % at 10 µM | hit rate 43% among 3,300;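 active = fluorescence ratio falls more than 5 SD below the full-stimulation control mean, in both duplicate runs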;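 also: integrated fluorescence ratio of peak minus minimum over baseline after agonist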
TRPC6 act conf = mouse TRPC6 activator confirmation; hit rate 11% among 2,800; shares compounds with TRPC6 inh; HEK293-TRPC6 membrane potential dye fluorescence, FDSS; activation, % at 10 µM;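 active = ratio signal rise beyond 5 SD above unstimulated control wells' mean, seen in both duplicate runs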;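 also: plate controls were buffer EC0 wells for no effect and acetylcholine ECmax response for full effect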
An asterisk follows results filed as active; i = inactive; / = no result given.

SMILES	Kir21 inh	TRPC4 act	TRPC6 act	TRPC4 inh	TRPC6 inh	TRPC4 PAM	HEK293 MPD ctr-2	HEK293 MPD ctr 2-2	TRPC4/MOR mod	TRPC4 ctr inh 2	TRPC6 block conf	TRPC6 act conf	others
Cc1nc2c(cc1C#N)C(=O)c1ccccc1-2	-0.39	i	i	i	-5*	i	-114%*	i	-22%*	i	i	i
Cn1c(=O)c2c(nc(SCCN3CCCCC3)n2Cc2ccccc2)n(C)c1=O	-1	i	i	i	-9.2*	33*	/	/	/	/	i	i	TRPC4 sel inh 2=42%*;TRPC4 spec=22%*;HEK293 MPD ctr 2-1=i;HEK293 MPD ctr-1=-392%*
Cc1cc(N2CCOCC2)nc2ccc(NC(=O)CCC(=O)N3CCN(c4ccccc4F)CC3)cc12	0.16	i	i	i	-6.6*	i	-67%*	i	-16%*	i	i	i
COc1ccc(N2CCN(c3cc(C)c4ccc(O)cc4n3)CC2)cc1	1.4	i	i	i	i	i	/	/	/	/	/	/
Cn1c(=O)[nH]c(=O)c2c1nc(SCCN1CCCCC1)n2Cc1ccccc1	-0.17	i	i	i	i	i	/	/	/	/	/	/
CN(C)CCNC(=O)/C(=C/c1ccc(-c2ccc(Cl)cc2)o1)NC(=O)c1ccccc1	-1.6	i	i	i	i	i	/	/	/	/	/	/
Cc1cccc[n+]1CC(=O)N1c2ccccc2Sc2ccccc21	-0.2	i	i	i	-11*	i	/	/	/	/	93%*	i	TRPC4 sel inh 2=i;TRPC4 spec=i;HEK293 MPD ctr 2-1=-12%*;HEK293 MPD ctr-1=i
CN(C)CCCN(C(=O)c1ccc(S(=O)(=O)N2CCCCCC2)cc1)c1nc2c(F)cc(F)cc2s1	1.2	157*	i	i	-5.2*	i	i	i	20%*	103%*	i	i
Cc1c(C)n(C)c2ccc(C(=O)NCCCN3CCN(c4ccccc4F)CC3)cc12	-0.28	i	i	i	-7.3*	i	i	i	i	67%*	42%*	i
CC(O)(C#CCN1CCCCC1)c1ccccc1 (stereo not drawn)	-0.96	i	i	i	i	i	/	/	/	/	/	/
CCOC(=O)c1c(NC(=O)COC(=O)c2cc(OC)c(OC)cc2[N+](=O)[O-])sc(C)c1C	-0.41	i	i	i	-5.1*	i	i	i	i	40%*	i	i
CC(C)(C)C(O)(CC#CCN1CCCC1)c1ccccc1 (stereo not drawn)	-0.87	i	i	i	i	i	/	/	/	/	/	/
CCCCN(c1ccccc1)S(=O)(=O)c1cccc2cccnc12	-1.8	i	i	i	i	i	/	/	/	/	/	/
CCCCCNC(=O)c1c[nH]c2ccc(S(=O)(=O)N3CCC4(CC3)OCCO4)cc2c1=O	1.3	i	i	i	i	i	/	/	/	/	/	/
Cc1cc(C)n(-c2nc(NCCCN(C)C)c3c4c(sc3n2)CCCC4)n1	-1.9	i	i	i	-7.1*	i	/	/	/	/	57%*	i	TRPC4 sel inh 2=66%*;TRPC4 spec=i;HEK293 MPD ctr 2-1=i;HEK293 MPD ctr-1=i
CCOC(=O)c1[nH]c2ccccc2c1CCCN1C(=O)c2ccccc2C1=O	0.48	i	i	i	-6.9*	i	/	/	/	/	i	i	TRPC4 sel inh 2=i;TRPC4 spec=i;HEK293 MPD ctr 2-1=i;HEK293 MPD ctr-1=i
O=C1CCC(c2ccc3c(c2)CCC3)=NN1	0.53	i	i	i	i	i	/	/	/	/	/	/
O=C(NCC(=O)N1CCN(S(=O)(=O)c2ccccc2)CC1)c1ccc(Br)o1	0.53	i	i	i	i	i	/	/	/	/	/	/
CC(C)(C)c1nc(SCC(=O)NNC(=O)c2ccccc2)c2ccccc2n1	-0.08	i	i	i	i	i	/	/	/	/	/	/
CCOc1ccc(C(C(=O)NC2CCCCC2)N(CCOC)C(=O)c2snc(C(N)=O)c2N)cc1 (stereo not drawn)	-0.65	i	i	i	i	i	/	/	/	/	/	/
Cc1nc2ccccc2nc1N1CCC(C)CC1	-3.2	i	i	i	i	i	/	/	/	/	/	/
O=C(O)CCC(=O)N1CCN(Cc2ccc3c(c2)OCO3)CC1	2	i	i	i	-6.8*	i	/	/	/	/	i	i	TRPC4 sel inh 2=i;TRPC4 spec=i;HEK293 MPD ctr 2-1=i;HEK293 MPD ctr-1=i
Cc1cc(C)n2nc(C(=O)Nc3ccc(S(=O)(=O)N(C)C)cc3)nc2n1	0.12	i	i	i	-6*	i	-247%*	i	-41%*	36%*	i	i
COc1cc(OC)c(NC(=O)c2sc3ncn(CC(=O)N4CCOCC4)c(=O)c3c2C)cc1Cl	-0.48	i	i	i	i	i	/	/	/	/	/	/
CCN(CC)c1ccc(/C=N\NC(=O)c2cccc3cc[nH]c23)cc1	-0.87	i	i	i	-5.7*	i	i	i	-12%*	54%*	i	i
CCn1c(=NC(=O)CSC(C)=O)sc2cc(OC)ccc21	0.17	i	17*	i	i	i	i	i	9.0%*	i	/	152%*
